Data: ChEMBL document CHEMBL2040545, “Anti-influenza activity of marchantins, macrocyclic bisbibenzyls contained in liverworts” (2011)
Calls of active or inactive are those of the source. The calls are words filed in the database; no cut-off is given here.

Tests used:
[1] = target: Polymerase acidic protein (Influenza A virus (A/Puerto Rico/8/1934(H1N1))) (UniProt P03433); assay: Inhibition of PA endonuclease at 1 uM; format: functional
Procedure, shortened: (§1)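 Recombinant His-tagged influenza A PA N-terminal endonuclease domain from E. coli, purified on Ni2+-agarose and then Q anion exchange, used at about 0.1 µM (0.35 µg/100 µl). Buffer at pH 7.3, 1 µg M13mp18 single-stranded circular DNA as substrate, compound at 1 or 10 µM. Digestion read by agarose electrophoresis with ethidium bromide staining. No-enzyme control included.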

[2] = target: Polymerase acidic protein (Influenza A virus (A/Puerto Rico/8/1934(H1N1))) (UniProt P03433); assay: Inhibition of PA endonuclease at 10 uM; format: functional; procedure, shortened: as §1
[3] = target: Polymerase acidic protein (Influenza A virus (A/Puerto Rico/8/1934(H1N1))) (UniProt P03433); assay: Inhibition of Influenza Viral Focus Formation at 50 uM relative to control; format: functional, cell-based; conditions: Canis lupus familiaris, MDCK
Procedure, shortened: (§2)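 MDCK cells infected with B/Malaysia/2506/2004 at m.o.i. 0.001, adsorbed 30 min at 37 °C, washed. Compound (50, 12.5 or 3.1 µM, DMSO vehicle) added in growth medium, no pre-incubation. Supernatant sampled daily over 3 days at 37°C. Each sample titrated 10-fold on fresh MDCK, ethanol-fixed after 1 day. Foci stained with anti-NP serum and the PAP/DAB method, then counted as FFU/ml.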

[4] = target: Polymerase acidic protein (Influenza A virus (A/Puerto Rico/8/1934(H1N1))) (UniProt P03433); assay: Inhibition of Influenza Viral Focus Formation at 13 uM relative to control; format: functional, cell-based; conditions: Canis lupus familiaris, MDCK; procedure, shortened: as §2
[5] = (§3) Inhibition of Influenza Replication; format: functional, Canis lupus familiaris, MDCK
Procedure, shortened: (§4)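 MDCK monolayers (MEM, 10% FBS, 37 °C). Compounds at 6.25–50 µM, DMSO vehicle, premixed 30 min at 37°C with TCID50 of A/Hiroshima/52/2006 (H3N2), A/Solomon/3/2006 (H1N1) or B/Malaysia/2506/2004, then added to PBS-washed cells. Incubated 4 days at 34°C, 5% CO2. Cells fixed in 10% formaldehyde; surviving cells stained with naphthol blue black.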

[6] = as §3; format: functional, Canis lupus familiaris, MDCK; procedure, shortened: as §4; remark: listed apart in the source
[7] = as §3; format: functional, Canis lupus familiaris, MDCK; procedure, shortened: as §4; remark: listed apart in the source

| SMILES | inhibition [1] | inhibition [2] | inhibition [3] [%] | inhibition [4] [%] | Inhibition [5] [µM] | Inhibition [6] [µM] | Inhibition [7] [µM] |
| --- | --- | --- | --- | --- | --- | --- | --- |
| CC(C)=CCOc1c2occc2cc2ccc(=O)oc12 | inactive | inactive | – | – | – | – | – |
| Oc1ccc2cc1Oc1ccc(cc1)CCc1cccc(c1)Oc1c(O)cccc1CC2 | inactive | inactive | – | – | – | – | – |
| COc1ccc(/C=C/c2cc(OC)cc(=O)o2)cc1 | inactive | inactive | – | – | – | – | – |
| COc1cc2c(cc1O)-c1ccc(O)cc1CCc1cc(O)c(O)c(c1)Oc1ccc(cc1)CC2 | inactive | Active | 5.11 | -4.66 | – | – | – |
| Oc1cc2cc(c1O)Oc1ccc(cc1)CCc1cccc(O)c1Oc1cccc(c1)CC2 [MARCHANTIN A] | inactive | Active | 10.2 | 2.33 | 50 | – | – |
| CC1(C)OC1COc1c2occc2cc2ccc(=O)oc12 (stereo unspecified) | inactive | inactive | – | – | – | – | – |
| C=CCc1ccc(O)c(-c2ccc(O)c(CC=C)c2)c1 | inactive | inactive | – | – | – | – | – |
| COC1=CC(=O)O[C@@H](CCc2ccccc2)C1 | inactive | inactive | – | – | – | – | – |
| C=CCc1ccc(O)c(-c2cc(CC=C)ccc2O)c1 | inactive | inactive | – | – | – | – | – |
| COC1Cc2cccc(c2)Oc2c(O)cccc2CCc2ccc(cc2)Oc2cc1cc(O)c2O (stereo unspecified) [MARCHANTIN E] | inactive | Active | 4.44 | 2.96 | 25 | 50 | 50 |
| Oc1ccc2cc1Oc1ccc(cc1)CCc1cccc(O)c1Oc1cccc(c1)CC2 | inactive | inactive | – | – | – | – | – |
| C/C=C(\C)C(=O)CC1C2=CC(=O)[C@](C)(OC(C)=O)C(=O)C2=COC12OC(C)CCC2O (stereo partly specified) | inactive | inactive | – | – | – | – | – |
| COc1cc(/C=C/c2ccccc2)oc(=O)c1 | inactive | inactive | – | – | – | – | – |
| COC1=CC(=O)O[C@@H](/C=C/c2ccccc2)C1 | inactive | inactive | – | – | – | – | – |
| COC(=O)c1[nH]c(C(=O)OC)c(-c2c[nH]c3ccc(O)cc23)c1-c1c[nH]c2ccccc12 | inactive | inactive | – | – | – | – | – |
| Oc1cccc(CCc2ccc(Oc3cc(CCc4cccc(O)c4)cc(O)c3O)cc2)c1 [PERROTETTIN F] | inactive | Active | – | – | 50 | – | – |
| COc1c2ccoc2c(OC)c2oc(=O)ccc12 | inactive | inactive | – | – | – | – | – |

| SMILES | inhibition [1] | inhibition [2] | inhibition [3] [%] | inhibition [4] [%] | Inhibition [5] [µM] | Inhibition [6] [µM] | Inhibition [7] [µM] |
| --- | --- | --- | --- | --- | --- | --- | --- |
| Oc1cc2cc(c1O)Oc1ccc(cc1)CCc1ccc(O)c(O)c1Oc1cccc(c1)CC2 | inactive | Active | – | – | – | – | – |
| C[C@H]1OC(=O)C=C[C@@H]1O | inactive | inactive | – | – | – | – | – |
| COc1cc(O)cc(C(=O)c2cc(C)cc(OC)c2OC)c1CO | inactive | inactive | – | – | – | – | – |
| COc1cccc2c(-c3ccc(O)c4c(OC)cccc34)ccc(O)c12 | inactive | inactive | – | – | – | – | – |
| COc1ccc2ccc(=O)oc2c1CC=C(C)C | inactive | inactive | – | – | – | – | – |
| Oc1ccc2c(c1)CCc1ccc(O)c(c1)Oc1ccc(cc1)CCc1cccc(c1)O2 | inactive | inactive | – | – | – | – | – |
| CC(C)[C@@H](C)/C=C/[C@@H](C)[C@H]1CCC2=C3C=CC4=CCCC[C@]4(C)[C@H]3CC[C@@]21C | inactive | inactive | – | – | – | – | – |
| COc1cccc2c1Oc1cccc(c1)CCc1cc(OC)c(OC)c(c1)Oc1ccc(cc1)CC2 | inactive | inactive | 5.78 | -2.75 | – | – | – |
| COC(=O)c1[nH]c(C(=O)OC)c(-c2c[nH]c3ccc(O)cc23)c1-c1c[nH]c2ccc(O)cc12 | inactive | inactive | – | – | – | – | – |
| COc1cc(C)cc(C(=O)c2cc(O)cc(OC)c2CO)c1O | inactive | inactive | – | – | – | – | – |
| COc1c2occc2cc2ccc(=O)oc12 | inactive | inactive | – | – | – | – | – |
| COc1c2ccoc2c(OCC=C(C)C)c2oc(=O)ccc12 | inactive | inactive | – | – | – | – | – |
| COc1c2ccoc2cc2oc(=O)ccc12 | inactive | inactive | – | – | – | – | – |
| COC1=CC(=O)O[C@@H](/C=C/c2ccc3c(c2)OCO3)C1 | inactive | inactive | – | – | – | – | – |
| CC(C)=CCOc1c2ccoc2cc2oc(=O)ccc12 | inactive | inactive | – | – | – | – | – |
| COc1ccc2c(c1)CCc1ccc(cc1)Oc1cc(ccc1O)CCc1ccc-2c(O)c1 | inactive | inactive | 5.56 | -3.59 | – | – | – |
